Reference: ChEMBL document CHEMBL5257040, “Discovery of VU2957 (Valiglurax): An mGlu4 Positive Allosteric Modulator Evaluated as a Preclinical Candidate for the Treatment of Parkinson's Disease” (ACS Med Chem Lett, 2019)
pEC50, pIC50: −log10 of the molar value.

Tests used:
[1] = Oral bioavailability in Beagle dog at 3 mg/kg and measured upto 24 hrs by LC-MS/MS analysis; type: ADME, organism-based, Canis lupus familiaris; settings: in vivo
How it was run: (§1)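 Single-dose iv and oral PK in separate arms: mouse 1 mg/kg iv / 3 mg/kg po, SD rat 0.2/3, beagle 0.5/3, cynomolgus 0.2/3 mg/kg. Plasma parameters (Vss, Tmax, F) are means of two to three animals per species.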

[2] = Protein binding in rat plasma assessed as fraction unbound incubated for 4 hrs by equilibrium dialysis based LC/MS/MS analysis; type: ADME, cell-free
[3] = molecular target: Cytochrome P450 2D6 (Homo sapiens, UniProt P10635); test: Inhibition of CYP2D6 in human liver microsomes using […] as substrate preincubated for 15 mins followed by NADPH addition and measured after 8 mins by LC/MS/MS analysis; type: ADME, Microsome
Cytochrome P450 2D6, sequence (P10635 whole entry): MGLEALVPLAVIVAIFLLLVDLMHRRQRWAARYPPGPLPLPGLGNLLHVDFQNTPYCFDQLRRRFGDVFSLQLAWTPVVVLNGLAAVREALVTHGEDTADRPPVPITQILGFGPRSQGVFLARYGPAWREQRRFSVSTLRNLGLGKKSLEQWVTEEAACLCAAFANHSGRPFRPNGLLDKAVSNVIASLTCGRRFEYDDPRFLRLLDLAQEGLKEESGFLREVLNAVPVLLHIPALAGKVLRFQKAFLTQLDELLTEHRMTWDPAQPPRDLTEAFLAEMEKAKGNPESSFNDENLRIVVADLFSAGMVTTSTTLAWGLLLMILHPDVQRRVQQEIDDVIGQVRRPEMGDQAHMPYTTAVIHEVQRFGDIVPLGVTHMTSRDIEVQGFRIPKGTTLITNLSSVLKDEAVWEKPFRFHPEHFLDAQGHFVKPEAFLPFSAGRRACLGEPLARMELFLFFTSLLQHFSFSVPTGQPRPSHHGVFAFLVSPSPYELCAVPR

[4] = Cmax in Sprague-Dawley rat at 3 mg/kg, po administered as spray-dried dispersion formulation and measured after 24 hrs by LC-MS/MS analysis; type: ADME, organism-based; design: time 24 hrs, dose 3 mg/kg, route po; settings: in vivo
How it was run: (§2)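 Rats were dosed orally at 3, 10 and 30 mg/kg with a spray-dried dispersion of the free base and HPMCP-HP55 polymer (25%/75%), in 30% Dexolve. Total plasma Cmax and AUC were measured, N = 3.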

[5] = molecular target: Aryl hydrocarbon receptor (Rattus norvegicus, UniProt P41738); test: Activation of rat AhR
Aryl hydrocarbon receptor, sequence (P41738 whole entry): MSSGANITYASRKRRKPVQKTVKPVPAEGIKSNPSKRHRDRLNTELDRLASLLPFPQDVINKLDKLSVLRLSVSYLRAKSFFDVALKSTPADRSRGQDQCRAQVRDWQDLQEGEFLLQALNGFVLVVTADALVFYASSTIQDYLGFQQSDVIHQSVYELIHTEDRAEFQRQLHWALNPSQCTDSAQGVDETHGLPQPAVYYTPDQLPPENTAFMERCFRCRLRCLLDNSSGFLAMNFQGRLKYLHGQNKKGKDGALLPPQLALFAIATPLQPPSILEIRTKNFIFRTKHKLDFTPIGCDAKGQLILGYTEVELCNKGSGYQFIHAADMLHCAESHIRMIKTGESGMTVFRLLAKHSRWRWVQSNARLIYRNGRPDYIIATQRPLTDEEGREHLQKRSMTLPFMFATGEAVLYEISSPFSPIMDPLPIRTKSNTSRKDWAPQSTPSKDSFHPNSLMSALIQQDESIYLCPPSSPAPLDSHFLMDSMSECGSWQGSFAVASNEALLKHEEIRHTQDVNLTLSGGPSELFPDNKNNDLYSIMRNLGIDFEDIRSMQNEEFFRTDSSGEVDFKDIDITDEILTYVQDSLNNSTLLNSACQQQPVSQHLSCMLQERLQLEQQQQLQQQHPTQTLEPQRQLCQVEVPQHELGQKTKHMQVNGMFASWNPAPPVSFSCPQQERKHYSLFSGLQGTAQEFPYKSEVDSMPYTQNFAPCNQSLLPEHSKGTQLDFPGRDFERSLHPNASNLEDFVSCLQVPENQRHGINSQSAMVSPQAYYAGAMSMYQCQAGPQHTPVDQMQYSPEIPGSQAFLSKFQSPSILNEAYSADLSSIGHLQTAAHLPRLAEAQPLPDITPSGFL

[6] = molecular target: Metabotropic glutamate receptor 8 (Rattus norvegicus, UniProt P70579); test: Positive allosteric modulator activity at rat mGlu8 in human HEK cells co-expressing […] assessed as increase in by thallium flux preincubated for 2.5 mins followed by gluatamate addition by thallium flux assay; type: cell-based
[7] = Genotoxicity in Salmonella typhimurium TA98 in presence of S9 fraction by Ames test; type: toxicity, subcellular; settings: salmonella enterica subsp. enterica serovar typhimurium
How it was run: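 Ames bacterial reverse mutation test in strains TA98 and […], run with and without S9 metabolic activation.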

[8] = molecular target: Cytochrome P450 1A2 (Homo sapiens, UniProt P05177); test: Inhibition of CYP1A2 in human liver microsomes using […] as substrate preincubated for 15 mins followed by NADPH addition and measured after 8 mins by LC/MS/MS analysis; type: ADME, Microsome
[9] = Volume of distribution at steady state in Beagle dog at 0.5 mg/kg, iv and measured upto 24 hrs by LC-MS/MS analysis; type: ADME, organism-based, Canis lupus familiaris; settings: in vivo, read-out: Vdss; how it was run: as §1
[10] = Drug uptake in plasma of haloperidol-induced catalepsy Sprague-Dawley rat model at 0.3 to 30 mg/kg,po; type: ADME, organism-based; settings: in vivo, dose 0.3-30 mg/kg
How it was run: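 Rats were given haloperidol 1.5 mg/kg i.p. to induce catalepsy and dosed orally at 0.3–30 mg/kg, N = 8–10 per group. Total plasma and CSF concentrations were measured alongside the catalepsy read-out. Satellite rats were used for PK in the time-course study.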

[11] = molecular target: Nuclear receptor subfamily 1 group I member 2 (Homo sapiens, UniProt O75469); test: Activation of human PXR
Nuclear receptor subfamily 1 group I member 2, sequence (O75469 whole entry): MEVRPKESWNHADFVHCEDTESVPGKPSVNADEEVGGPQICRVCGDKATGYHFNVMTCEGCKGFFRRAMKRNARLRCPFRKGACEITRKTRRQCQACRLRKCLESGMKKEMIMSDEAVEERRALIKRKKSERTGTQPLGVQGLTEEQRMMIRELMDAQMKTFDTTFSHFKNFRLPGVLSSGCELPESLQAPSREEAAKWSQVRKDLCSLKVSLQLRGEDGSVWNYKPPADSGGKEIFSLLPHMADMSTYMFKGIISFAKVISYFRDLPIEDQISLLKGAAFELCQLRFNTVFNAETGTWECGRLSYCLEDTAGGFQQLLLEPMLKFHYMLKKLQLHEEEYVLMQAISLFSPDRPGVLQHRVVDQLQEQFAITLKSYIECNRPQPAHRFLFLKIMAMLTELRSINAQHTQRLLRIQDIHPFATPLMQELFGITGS

[12] = molecular target: HCN4 (Homo sapiens, UniProt Q9Y3Q4); test: Inhibition of HCN4 (unknown origin) at 10 uM; type: toxicity
HCN4, sequence (Q9Y3Q4 whole entry): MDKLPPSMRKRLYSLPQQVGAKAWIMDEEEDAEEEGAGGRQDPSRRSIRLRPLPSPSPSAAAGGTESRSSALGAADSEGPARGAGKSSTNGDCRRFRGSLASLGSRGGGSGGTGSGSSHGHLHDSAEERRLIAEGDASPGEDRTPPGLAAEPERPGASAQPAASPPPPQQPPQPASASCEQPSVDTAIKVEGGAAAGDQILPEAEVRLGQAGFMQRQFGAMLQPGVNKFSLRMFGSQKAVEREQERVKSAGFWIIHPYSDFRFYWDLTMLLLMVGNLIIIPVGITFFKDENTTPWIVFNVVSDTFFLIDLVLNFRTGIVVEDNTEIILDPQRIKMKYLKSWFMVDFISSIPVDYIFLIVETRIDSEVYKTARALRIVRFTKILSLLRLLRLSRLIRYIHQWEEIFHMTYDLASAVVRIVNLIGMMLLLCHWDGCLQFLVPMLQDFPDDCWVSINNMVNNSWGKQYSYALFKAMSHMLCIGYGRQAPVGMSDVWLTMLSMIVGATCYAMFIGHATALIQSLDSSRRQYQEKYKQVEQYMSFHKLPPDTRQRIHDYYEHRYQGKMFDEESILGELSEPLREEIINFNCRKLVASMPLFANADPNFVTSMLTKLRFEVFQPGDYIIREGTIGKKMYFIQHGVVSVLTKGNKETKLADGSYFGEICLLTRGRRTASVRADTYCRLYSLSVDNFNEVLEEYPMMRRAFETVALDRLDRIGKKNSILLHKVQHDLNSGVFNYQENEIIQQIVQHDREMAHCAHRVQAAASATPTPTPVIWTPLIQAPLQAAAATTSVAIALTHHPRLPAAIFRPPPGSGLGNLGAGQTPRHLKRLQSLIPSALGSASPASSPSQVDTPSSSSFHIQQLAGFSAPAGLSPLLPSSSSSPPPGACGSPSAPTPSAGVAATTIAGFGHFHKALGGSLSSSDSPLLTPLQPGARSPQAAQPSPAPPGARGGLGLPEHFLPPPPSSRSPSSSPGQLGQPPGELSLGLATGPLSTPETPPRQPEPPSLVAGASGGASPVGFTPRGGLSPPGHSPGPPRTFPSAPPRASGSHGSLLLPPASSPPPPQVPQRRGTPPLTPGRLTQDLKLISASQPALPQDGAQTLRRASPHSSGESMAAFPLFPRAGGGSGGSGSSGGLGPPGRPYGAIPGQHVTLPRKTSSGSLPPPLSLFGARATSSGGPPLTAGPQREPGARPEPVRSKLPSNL
How it was run: (§3)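 Cardiac ion channel electrophysiology (functional EP) panel, with percent inhibition measured at 10 μM.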

[13] = Volume of distribution at steady state in CD-1 mouse plasma at 1 mg/kg, iv and measured upto 24 hrs by LC-MS/MS analysis; type: ADME, organism-based; settings: read-out: Vdss; how it was run: as §1
[14] = Brain to plasma permeability coefficient, Kp in cynomolgus monkey at 0.2 mg/kg, iv and measured upto 1 hrs by LC-MS/MS analysis; type: ADME, organism-based, Macaca fascicularis
How it was run: (§4)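 Total brain to total plasma partition coefficient (Kp) measured in mouse, SD rat and cynomolgus monkey. The unbound ratio (Kp,uu) was corrected with brain homogenate binding. Values are means of two to three animals.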

[15] = Tmax in Sprague-Dawley rat at 3 mg/kg, po and measured upto 24 hrs by LC-MS/MS analysis; type: ADME, organism-based; settings: in vivo; how it was run: as §1
[16] = molecular target: Metabotropic glutamate receptor 4 (Homo sapiens) (UniProt Q14833); test: Positive allosteric modulator activity at human mGlu4 in Chinese hamster CHO cells co-expressing Gqi5 assessed as maximum increase in calcium flux preincubated for 2.5 mins followed by gluatamate addition and measured for 2 mins by Fluo-4 AM dye based calcium mobilization assay; type: cell-based; settings: filed as positive allosteric modulator, time 4.5 min
[17] = Brain to plasma permeability coefficient, Kp in Sprague-Dawley rat at 0.2 mg/kg, iv and measured upto 24 hrs by LC-MS/MS analysis; type: ADME, organism-based; how it was run: as §4
[18] = AUC in Sprague-Dawley rat at 3 mg/kg, po administered as spray-dried dispersion formulation and measured after 24 hrs by LC-MS/MS analysis; type: ADME, organism-based; design: dose 3 mg/kg, time 24 hrs, route po; settings: in vivo; how it was run: as §2
[19] = Oral bioavailability in Sprague-Dawley rat at 3 mg/kg and measured upto 24 hrs by LC-MS/MS analysis; type: ADME, organism-based; settings: in vivo; how it was run: as §1
[20] = molecular target: Kir2.1 (Homo sapiens, UniProt Q7Z4S6); test: Inhibition of Kir2.1 (unknown origin) at 10 uM; type: toxicity; how it was run: as §3
Kir2.1, sequence (Q7Z4S6 whole entry): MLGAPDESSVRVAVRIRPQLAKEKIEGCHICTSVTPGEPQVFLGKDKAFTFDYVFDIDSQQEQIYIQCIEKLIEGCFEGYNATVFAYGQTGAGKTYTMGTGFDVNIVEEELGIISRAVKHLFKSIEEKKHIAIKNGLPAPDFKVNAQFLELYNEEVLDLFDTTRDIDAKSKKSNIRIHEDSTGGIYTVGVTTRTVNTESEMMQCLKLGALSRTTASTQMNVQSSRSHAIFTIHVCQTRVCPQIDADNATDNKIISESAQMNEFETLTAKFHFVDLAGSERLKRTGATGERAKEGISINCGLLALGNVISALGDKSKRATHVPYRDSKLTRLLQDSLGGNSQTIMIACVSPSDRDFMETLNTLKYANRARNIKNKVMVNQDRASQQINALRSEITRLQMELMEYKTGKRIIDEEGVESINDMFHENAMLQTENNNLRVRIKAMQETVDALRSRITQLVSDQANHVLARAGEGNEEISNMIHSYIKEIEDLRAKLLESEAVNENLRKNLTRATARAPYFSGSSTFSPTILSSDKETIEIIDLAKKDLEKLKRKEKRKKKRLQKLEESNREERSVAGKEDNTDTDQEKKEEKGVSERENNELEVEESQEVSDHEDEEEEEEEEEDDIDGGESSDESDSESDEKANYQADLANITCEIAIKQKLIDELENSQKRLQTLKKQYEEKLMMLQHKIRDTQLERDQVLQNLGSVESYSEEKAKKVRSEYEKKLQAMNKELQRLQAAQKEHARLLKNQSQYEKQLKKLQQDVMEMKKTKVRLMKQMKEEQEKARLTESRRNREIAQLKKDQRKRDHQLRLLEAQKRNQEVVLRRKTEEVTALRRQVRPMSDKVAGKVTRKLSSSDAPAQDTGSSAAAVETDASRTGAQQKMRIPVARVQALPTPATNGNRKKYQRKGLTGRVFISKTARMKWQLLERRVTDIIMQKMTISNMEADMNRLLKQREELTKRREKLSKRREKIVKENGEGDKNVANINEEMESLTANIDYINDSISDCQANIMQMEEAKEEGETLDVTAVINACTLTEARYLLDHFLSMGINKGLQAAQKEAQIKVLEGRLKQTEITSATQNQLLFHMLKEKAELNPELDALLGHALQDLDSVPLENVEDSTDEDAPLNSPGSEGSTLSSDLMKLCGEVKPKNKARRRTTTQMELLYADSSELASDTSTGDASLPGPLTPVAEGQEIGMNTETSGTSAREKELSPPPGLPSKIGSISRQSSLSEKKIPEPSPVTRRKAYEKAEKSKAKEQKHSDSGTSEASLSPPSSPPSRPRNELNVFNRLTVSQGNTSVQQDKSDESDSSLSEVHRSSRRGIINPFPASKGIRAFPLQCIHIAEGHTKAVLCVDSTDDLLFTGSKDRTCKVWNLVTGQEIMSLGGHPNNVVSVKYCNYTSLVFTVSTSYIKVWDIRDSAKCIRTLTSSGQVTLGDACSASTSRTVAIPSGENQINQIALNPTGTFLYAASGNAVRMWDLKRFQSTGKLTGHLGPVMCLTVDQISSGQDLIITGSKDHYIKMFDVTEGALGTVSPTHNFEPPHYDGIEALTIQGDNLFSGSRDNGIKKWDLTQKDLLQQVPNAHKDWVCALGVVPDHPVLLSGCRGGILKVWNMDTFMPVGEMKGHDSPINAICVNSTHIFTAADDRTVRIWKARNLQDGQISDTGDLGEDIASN

[21] = molecular target: Cav1.2 (Homo sapiens, UniProt Q13936); test: Inhibition of Cav1.2 (unknown origin) at 10 uM; type: toxicity; how it was run: as §3
[22] = Volume of distribution at steady state in Cynomolgus monkey at 0.2 mg/kg, iv and measured upto 24 hrs by LC-MS/MS analysis; type: ADME, organism-based, Macaca fascicularis; settings: in vivo, read-out: Vdss; how it was run: as §1
[23] = Oral bioavailability in Cynomolgus monkey at 3 mg/kg administered as spray-dried dispersion formulation and measured upto 24 hrs by LC-MS/MS analysis; type: ADME, organism-based, Macaca fascicularis; settings: in vivo
How it was run: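 Cynomolgus oral dosing used a spray-dried dispersion of the compound with HPMCP-HP55 polymer at a 25%/75% drug-to-polymer ratio. Oral bioavailability (%F) was determined from plasma exposure.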

[24] = Clearance in CD-1 mouse plasma at 1 mg/kg, iv and measured upto 24 hrs by LC-MS/MS analysis; type: ADME, organism-based
How it was run: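 Single intravenous doses: mouse 1 mg/kg, SD rat 0.2 mg/kg, beagle dog 0.5 mg/kg, cynomolgus monkey 0.2 mg/kg. Plasma clearance, Vss and elimination half-life came from the plasma profiles. Values are means of two to three animals.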

[25] = molecular target: P-gp (ABCB1) (Homo sapiens, UniProt P08183); test: Substrate activity at human P-gp assessed as efflux ratio; type: ADME; settings: not told
[26] = AUC in Sprague-Dawley rat at 30 mg/kg, po administered as spray-dried dispersion formulation and measured after 24 hrs by LC-MS/MS analysis; type: ADME, organism-based; design: dose 30 mg/kg, time 24 hrs, route po; settings: in vivo; how it was run: as §2
[27] = AUC (0 to infinity) in Beagle dog at 3 mg/kg, po and measured upto 24 hrs by LC-MS/MS analysis; type: ADME, organism-based, Canis lupus familiaris; design: time < 24 hrs, dose 3 mg/kg, route po; settings: in vivo
How it was run: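 Single oral 3 mg/kg dose in mouse, SD rat, beagle dog and cynomolgus monkey. Total plasma exposure after the oral dose gave Cmax, Tmax, AUC0-inf and F. Values are means of two to three animals.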

[28] = molecular target: Amine oxidase [flavin-containing] B (Homo sapiens, UniProt P27338); test: Binding affinity to MAO-B (unknown origin)
[29] = Cmax in Sprague-Dawley rat at 3 mg/kg, po and measured upto 24 hrs by LC-MS/MS analysis; type: ADME, organism-based; design: time < 24 hrs, dose 3 mg/kg, route po; settings: in vivo
How it was run: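 Single oral 3 mg/kg dose in mouse, SD rat, beagle and cyno. Cmax is the peak total plasma concentration. Values are means of two to three animals.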

FC(F)(F)c1nccc2cc(Nc3n[nH]c4ncccc34)ccc12
bioavailability [1]: 37.5% | fraction unbound at 4 h [2]: 0.01 | pIC50 [3]: < 4.52 | Cmax [4]: 0.63 µM | Activity [5]: Not Active | pEC50 [6]: < 5.00 | Activity [7]: Non-Toxic | pIC50 [8]: 5.82 | Vd [9]: 4.3 L/kg | concentration [10]: 0.322 µM | Activity [11]: Not Active | inhibition at 10 µM [12]: < 50% | Vd [13]: 9.93 L/kg | Kp at 1 h [14]: 1.24 | Tmax [15]: 2 h | Emax [16]: 92.6% | Kp at 24 h [17]: 1.51 | AUC at 24 h [18]: 5.92 µM·h | bioavailability [19]: 100% | inhibition at 10 µM [20]: < 50% | inhibition at 10 µM [21]: < 50% | Vd [22]: 3.2 L/kg | bioavailability [23]: 58% | clearance [24]: 4.7 L/h/kg | efflux ratio [25]: 1.3 | AUC at 24 h [26]: 83.9 µM·h | AUC(0-inf) [27]: 1.82 µM·h | pEC50 [28]: < 4.52 | Cmax [29]: 1.44 µM
